Source: ChEMBL document CHEMBL1795243, “New microtubule polymerization inhibitors comprising a nitrooxymethylphenyl group” (Bioorg Med Chem, 2011)
Active and inactive are the calls of the source. No cut-off for these calls is given here.

Columns and labels:
HCT-116 [1] = assay: Antiproliferative activity against human HCT116 cells after 72 hrs by cell counting kit analysis; assay type: functional, cell-based; details: HCT-116, 72 h
Outline: (§1)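 Cells grown with compound for 72 h, then growth quantified by WST-1 Cell Counting Kit. Final concentrations 1, 10, 25, 50, 100 and 200 μM. All media had 10% FBS, 37 °C, 5% CO2. Read-out IC50.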

MCF7 = assay: Antiproliferative activity against human MCF7 cells after 72 hrs by cell counting kit analysis; assay type: functional, cell-based; details: MCF7, 72 h; outline: as §1
SW-620 = assay: Antiproliferative activity against human SW620 cells after 72 hrs by cell counting kit analysis; assay type: functional, cell-based; details: SW-620, 72 h; outline: as §1
SK-BR-3 = assay: Antiproliferative activity against human SK-BR-3 cells after 72 hrs by cell counting kit analysis; assay type: functional, cell-based; details: SK-BR-3, 72 h; outline: as §1
MDA-MB-231 = assay: Antiproliferative activity against human MDA-MB-231 cells after 72 hrs by cell counting kit analysis; assay type: functional, cell-based; details: MDA-MB-231, 72 h; outline: as §1
SW480 = assay: Antiproliferative activity against human SW480 cells after 72 hrs by cell counting kit analysis; assay type: functional, cell-based; details: SW480, 72 h; outline: as §1
HCT-116 [2] = assay: Cell cycle arrest in human HCT116 cells assessed as accumulation at S phase at 40 uM after 24 hrs by FACS analysis (reference value: 8.5 %); assay type: functional
HCT-116 [3] = assay: Induction of apoptosis in human HCT116 cells at 40 uM after 24 hrs using FITC-TUNEL staining by flow cytometry; assay type: functional
Outline: (§2)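 HCT116 at 1.0×10^6 per 60 mm dish, treated 24 or 48 h (0.4% DMSO control). Floating plus adherent cells assayed with DeadEnd Fluorometric TUNEL System, and FITC-TUNEL-positive percentage read by flow cytometry. Five independent experiments.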

HCT-116 [4] = assay: Induction of apoptosis in human HCT116 cells at 40 uM after 48 hrs using FITC-TUNEL staining by flow cytometry (reference value: 7.3 %); assay type: functional; outline: as §2
HCT-116 [5] = assay: Cell cycle arrest in human HCT116 cells assessed as accumulation at sub-G1 phase at 40 uM after 24 hrs by FACS analysis (reference value: 6.2 %); assay type: functional
HCT-116 [6] = assay: Cell cycle arrest in human HCT116 cells assessed as accumulation at G2/M phase at 40 uM after 24 hrs by FACS analysis (reference value: 10.9 %); assay type: functional
HCT-116 [7] = assay: Cell cycle arrest in human HCT116 cells assessed as increase of phosphorylated histone H3 at Ser10 level at 40 uM after 24 hrs using propidium iodide staining by flow cytometry (reference value: 1.4 %); assay type: functional
HCT-116 [8] = assay: Cell cycle arrest in human HCT116 cells assessed as increase of phosphorylated histone H3 at Ser10 level at 20 to 40 uM after 24 hrs by Western blotting; assay type: functional, cell-based
Outline: (§3)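 HCT116 (1.0×10^6/dish) serum-starved 24 h, then treated 24 h in serum-free medium (0.4% DMSO control). Lysed 1 h at 0 °C in modified lysis buffer (pH 8.0, 1% NP-40). 7.5 µg protein run on SDS-PAGE and PVDF blot, probed for phospho-histone H3 Ser10 and total H3, ECL detection. Five independent experiments.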

HCT-116 [9] = assay: Cell cycle arrest in human HCT116 cells assessed as accumulation at G0/G1 phase at 40 uM after 24 hrs by FACS analysis (reference value: 76.5 %); assay type: functional
HCT-116 [10] = assay: Antitumor activity against human HCT116 cells xenografted in nude mouse assessed as inhibition of tumor growth at 80 mg/kg, ip administered at days 0, 2, 4, 7, 9, 11, 14 and 16 measured on day 21 relative to control; assay type: functional; details: route intraperitoneal
HCT-116 [11] = assay: Induction of apoptosis in human HCT116 cells at 20 uM after 48 hrs using FITC-TUNEL staining by flow cytometry (reference value: 7.3 %); assay type: functional; outline: as §2
Tubulin (Sus scrofa) = Tubulin (Sus scrofa) (UniProt P02554+P02550); assay: Inhibition of purified porcine brain tubulin polymerization at 20 uM after 100 mins by fluorescence assay
Outline: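 Porcine brain tubulin 2.0 mg/mL in General Tubulin Buffer with Tubulin Glycerol Buffer, GTP and DAPI. Added to compound prewarmed at 37 °C (final 2.0% DMSO, which is also the vehicle control). DAPI fluorescence (ex 340, em 460 nm) read kinetically over 100 min. Four independent experiments.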

HCT-116 [12] = assay: Cell cycle arrest in human HCT116 cells assessed as accumulation at S phase at 20 uM after 24 hrs by FACS analysis (reference value: 8.5 %); assay type: functional
HCT-116 [13] = assay: Cell cycle arrest in human HCT116 cells assessed as increase of phosphorylated histone H3 at Ser10 level at 20 uM after 24 hrs using propidium iodide staining by flow cytometry (reference value: 1.4 %); assay type: functional
HCT-116 [14] = assay: Cell cycle arrest in human HCT116 cells assessed as accumulation at G0/G1 phase at 20 uM after 24 hrs by FACS analysis (reference value: 76.5 %); assay type: functional
HCT-116 [15] = assay: Cell cycle arrest in human HCT116 cells assessed as accumulation at G2/M phase at 20 uM after 24 hrs by FACS analysis (reference value: 10.9 %); assay type: functional
[16] = Antiproliferative activity against human CCD-1059SK cells at 200 uM after 72 hrs by cell counting kit analysis; assay type: cell-based; outline: as §1
Tubulin (Homo sapiens) [17] = molecular target: T1, Tubulin (Homo sapiens) (UniProt P68371+Q9H4B7+P0DPH7+P68366+Q13509+Q71U36+P04350+Q3ZCM7+P07437+P68363+Q9BQE3+Q6PEY2+Q13885+Q9BVA1+Q9BUF5); assay: Inhibition of alpha-tubulin polymerization in human HT1080 cells assessed as disruption of microtubule structures at 10 uM after 4 hrs using Hoechst staining by fluorescence microscopic analysis; assay type: cell-based; details: HT-1080
HCT-116 [18] = assay: Induction of apoptosis in human HCT116 cells at 20 uM after 24 hrs using FITC-TUNEL staining by flow cytometry; assay type: functional; outline: as §2
HCT-116 [19] = assay: Cell cycle arrest in human HCT116 cells assessed as accumulation at sub-G1 phase at 20 uM after 24 hrs by FACS analysis (reference value: 6.2 %); assay type: functional
Mus musculus = assay: Toxicity in human HCT116 cells xenografted nude mouse assessed change in body weight at 50 to 80 mg/kg, ip administered at days 0, 2, 4, 7, 9, 11, 14 and 16 measured on day 21; assay type: organism-based, HCT-116; set-up: dose 50-80 mg/kg, route intraperitoneal; details: in vivo
Tubulin (Homo sapiens) [20] = molecular target: T1, Tubulin (Homo sapiens); assay: Inhibition of alpha-tubulin polymerization in human HT1080 cells assessed as disruption of microtubule structures at 100 nM after 4 hrs using Hoechst staining by fluorescence microscopic analysis; assay type: cell-based; details: HT-1080
HCT-116 [21] = assay: Induction of apoptosis in human HCT116 cells at 150 nM after 24 hrs using FITC-TUNEL staining by flow cytometry; assay type: functional; outline: as §2
HCT-116 [22] = assay: Cell cycle arrest in human HCT116 cells assessed as increase of phosphorylated histone H3 at Ser10 level at 150 nM after 24 hrs by Western blotting; assay type: functional, cell-based; outline: as §3
HCT-116 [23] = assay: Cell cycle arrest in human HCT116 cells assessed as accumulation at G2/M phase at 150 nM after 24 hrs by FACS analysis (reference value: 10.9 %); assay type: functional
HCT-116 [24] = assay: Cell cycle arrest in human HCT116 cells assessed as accumulation at sub-G1 phase at 150 nM after 24 hrs by FACS analysis (reference value: 6.2 %); assay type: functional
HCT-116 [25] = assay: Cell cycle arrest in human HCT116 cells assessed as increase of phosphorylated histone H3 at Ser10 level at 150 nM after 24 hrs using propidium iodide staining by flow cytometry (reference value: 1.4 %); assay type: functional
HCT-116 [26] = assay: Induction of apoptosis in human HCT116 cells at 150 nM after 48 hrs using FITC-TUNEL staining by flow cytometry (reference value: 7.3 %); assay type: functional; outline: as §2
HCT-116 [27] = assay: Cell cycle arrest in human HCT116 cells assessed as accumulation at S phase at 150 nM after 24 hrs by FACS analysis (reference value: 8.5 %); assay type: functional
HCT-116 [28] = assay: Cell cycle arrest in human HCT116 cells assessed as accumulation at G0/G1 phase at 150 nM after 24 hrs by FACS analysis (reference value: 76.5 %); assay type: functional

Sequence of Tubulin (Sus scrofa) (P02550 whole entry, looked up): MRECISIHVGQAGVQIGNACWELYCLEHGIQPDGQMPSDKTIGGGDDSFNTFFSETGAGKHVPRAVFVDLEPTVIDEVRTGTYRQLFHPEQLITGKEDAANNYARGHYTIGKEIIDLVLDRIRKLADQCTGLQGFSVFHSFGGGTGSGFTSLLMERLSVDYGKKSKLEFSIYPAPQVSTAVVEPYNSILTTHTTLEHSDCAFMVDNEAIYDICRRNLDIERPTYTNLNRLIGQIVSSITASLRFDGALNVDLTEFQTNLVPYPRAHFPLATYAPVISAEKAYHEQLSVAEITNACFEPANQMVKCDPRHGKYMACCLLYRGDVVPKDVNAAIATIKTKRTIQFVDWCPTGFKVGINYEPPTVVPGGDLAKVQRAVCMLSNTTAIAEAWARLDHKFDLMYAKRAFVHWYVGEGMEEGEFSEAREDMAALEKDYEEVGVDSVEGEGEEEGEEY
Sequence of Tubulin (Sus scrofa) (P02554 whole entry, looked up): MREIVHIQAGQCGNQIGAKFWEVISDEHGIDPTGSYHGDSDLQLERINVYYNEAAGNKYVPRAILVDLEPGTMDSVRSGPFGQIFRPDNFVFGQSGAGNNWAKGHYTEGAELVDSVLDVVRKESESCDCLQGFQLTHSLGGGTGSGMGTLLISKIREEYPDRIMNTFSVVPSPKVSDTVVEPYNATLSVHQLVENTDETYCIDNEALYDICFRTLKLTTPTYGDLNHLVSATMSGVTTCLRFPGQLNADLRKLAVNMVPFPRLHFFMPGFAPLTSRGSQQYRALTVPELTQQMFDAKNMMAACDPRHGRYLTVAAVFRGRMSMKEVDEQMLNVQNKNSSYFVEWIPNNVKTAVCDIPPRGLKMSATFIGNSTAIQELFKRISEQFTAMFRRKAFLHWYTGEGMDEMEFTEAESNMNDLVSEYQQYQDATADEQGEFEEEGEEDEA

SMILES	IC50 (HCT-116 [1]) [µM]	IC50 (MCF7) [µM]	IC50 (SW-620) [µM]	IC50 (SK-BR-3) [µM]	IC50 (MDA-MB-231) [µM]	IC50 (SW480) [µM]	further results
O=C(Nc1ccccc1)c1ccc(CO)cc1	24.8	> 100	> 100	9.8	> 100	> 100	–
O=C(Nc1ccccc1OC(=O)c1cccc(CO[N+](=O)[O-])c1)c1cccc(CO[N+](=O)[O-])c1	47.6	> 100	25.8	18.5	30	22.2	–
O=C(Nc1ccccc1)c1ccc(CCl)cc1	1.2	54.3	0.8	0.7	0.8	0.9	–
CC(=O)Oc1ccccc1C(=O)Oc1ccc(CO[N+](=O)[O-])cc1	68	> 100	15.1	30.5	14.4	19.1	Activity (HCT-116 [2]): 18.8%; Activity (HCT-116 [3]): 4%; Activity (HCT-116 [4]): 3.6%; Activity (HCT-116 [5]): 15.3%; Activity (HCT-116 [6]): 12%; Activity (HCT-116 [7]): 1.7%; Activity (HCT-116 [8]): inactive; Activity (HCT-116 [9]): 53.7%
O=C(Nc1ccccc1)c1ccc(CO[N+](=O)[O-])cc1	0.6	> 100	0.8	0.7	0.8	0.8	T/C (HCT-116 [10]): 55%; Activity (HCT-116 [11]): 24.2%; inhibition (Tubulin (Sus scrofa)): Active; Activity (HCT-116 [12]): 7.4%; Activity (HCT-116 [13]): 46.2%; Activity (HCT-116 [14]): 30.4%; Activity (HCT-116 [15]): 51.8%; Activity [16]: Non-toxic; inhibition (Tubulin (Homo sapiens) [17]): Active; Activity (HCT-116 [18]): 4%; Activity (HCT-116 [8]): Active; Activity (HCT-116 [19]): 10.4%; Activity (Mus musculus): Non-toxic
O=C(Nc1ccccc1NC(=O)c1ccc(CO[N+](=O)[O-])cc1)c1ccc(CO[N+](=O)[O-])cc1	> 100	> 100	> 100	> 100	> 100	> 100	–
O=C(Nc1ccccc1)c1cccc(CO[N+](=O)[O-])c1	19.3	> 100	8.4	8.2	8.4	13.3	–
O=C(Nc1ccccc1OC(=O)c1ccc(CCl)cc1)c1ccc(CCl)cc1	0.6	58.1	0.8	0.6	0.8	6.9	–
O=C(Nc1cccc(OC(=O)c2ccc(CO[N+](=O)[O-])cc2)c1)c1ccc(CO[N+](=O)[O-])cc1	6.2	> 100	7.6	6.3	6.7	8.4	–
CC(=O)O[C@H]1C(=O)[C@@]2(C)[C@H]([C@H](OC(=O)c3ccccc3)[C@]3(O)C[C@H](OC(=O)[C@H](O)[C@@H](NC(=O)c4ccccc4)c4ccccc4)C(C)=C1C3(C)C)[C@]1(OC(C)=O)CO[C@@H]1C[C@@H]2O	–	–	–	–	–	–	inhibition (Tubulin (Homo sapiens) [20]): inactive
CC[C@]1(O)C[C@H]2CN(CCc3c([nH]c4ccccc34)[C@@](C(=O)OC)(c3cc4c(cc3OC)N(C=O)[C@H]3[C@@](O)(C(=O)OC)[C@H](OC(C)=O)[C@]5(CC)C=CCN6CC[C@]43[C@@H]65)C2)C1 [VINCRISTINE]	–	–	–	–	–	–	Activity (HCT-116 [21]): 4%; Activity (HCT-116 [22]): Active; Activity (HCT-116 [23]): 28.6%; Activity (HCT-116 [24]): 23%; Activity (HCT-116 [25]): 25.3%; inhibition (Tubulin (Homo sapiens) [20]): Active; Activity (HCT-116 [26]): 31.6%; Activity (HCT-116 [27]): 12.5%; Activity (HCT-116 [28]): 35.9%
O=C(Nc1ccccc1OC(=O)c1ccc(CO[N+](=O)[O-])cc1)c1ccc(CO[N+](=O)[O-])cc1	0.7	> 100	0.8	0.7	1.4	3.8	Activity (HCT-116 [11]): 36.4%; inhibition (Tubulin (Sus scrofa)): Active; Activity (HCT-116 [12]): 7.3%; Activity (HCT-116 [13]): 26.4%; Activity (HCT-116 [14]): 52.4%; Activity (HCT-116 [15]): 29.3%; Activity [16]: Non-toxic; inhibition (Tubulin (Homo sapiens) [17]): Active; Activity (HCT-116 [18]): 4%; Activity (HCT-116 [8]): Active; Activity (HCT-116 [19]): 11%
O=C(Nc1ccccc1)c1ccccc1 [N-PHENYLBENZAMIDE]	> 100	> 100	> 100	> 100	> 100	> 100	–
CCc1ccc(C(=O)Nc2ccccc2)cc1	> 100	> 100	> 100	> 100	> 100	> 100	–
O=C(Oc1ccccc1)c1ccc(CO[N+](=O)[O-])cc1	17.9	> 100	16.9	50.1	47.7	80.7	–
